Reference: PubChem BioAssay
Inconclusive results are not listed.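 How the source made its calls, unless noted: active means growth inhibition above 25% in both replicates, a cutoff set 3 SD above the mean; inconclusive means above 25% in only one replicate; inactive means the rest.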

What was measured:
[1] = OD615 S. cerevisiae growth inhibition, permissive medium, pilot counter-assay, permissive growth control for S. cerevisiae lifespan shortening project (AID 705); conditions: OD615, 24 h, at 10 µM, hits give high values
Summary of the method: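 System: Engineered DeaD yeast | Buffer or medium: SC raffinose/galactose permissive medium | Incubation: Cells pre-grown 4 h, then 24 h compound exposure, 30 °C humidified | Measured by: Absorbance (optical density) at 615 nm | Read-out: Reduction in yeast growth (OD615)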

[2] = Restrictive medium S. cerevisiae growth inhibition, OD615, pilot screen of yeast lifespan reduction project, restrictive growth control (AID 706;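 active means growth inhibition above a set limit, 3 SD over mean compound inhibition, in both replicates, cut at about 43% in these data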;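 further: modified DeaD lifespan yeast strain shifted to restrictive glucose medium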); conditions: OD615, 48 h, at 10 µM, hits give high values
Summary of the method: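 Material: modified S. cerevisiae; Medium: glucose-based CSMM-D restrictive medium; Compound dosing: one concentration, 10 µM final, 0.25% DMSO; Incubation: 48 h compound exposure at 30 °C; Measured by: OD615.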

[3] = viability gain of MRP-1-high H69AR cells under doxorubicin, pilot screen, MRP-1 activator project, CellTiter-Glo, duplicate (AID 807;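 active means viability increase at or above a cutoff of the median across tested compounds plus 3 SD, cut at about 8.5% in these data, passing the limit was not always enough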;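 further: compound pretreatment 18-22 h then 72 h combined with doxorubicin; 0% = doxorubicin alone and 100% = vehicle without doxorubicin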); conditions: H69AR viability with doxorubicin, CellTiter-Glo luminescence; at 10 µM; hits give high values
[4] = growth suppression of beta-catenin knockout HCT116, pilot screen, human colon tumor cells (AID 823;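 active means cell viability at or below a set limit in both duplicate runs, the limit being the all-compound median minus 4 SD, cut at about 23% in these data, passing the limit was not always enough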;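 further: 0% = wells killed by 20 µM Hyamine and 100% = untreated DMSO cell wells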); conditions: CellTiter-Glo, 60 h, at 10 µM, hits give low values
[5] = growth suppression of PTEN-deleted HCT116, pilot screen, cell-based, HCT116 clonal line, CellTiter-Glo (AID 824;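 active means viability at or below 27.92% in each of two runs, the all-compound median minus 4 SD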;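 further: 0% = 20 µM Hyamine control and 100% = vehicle cell control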); conditions: 60 h, at 10 µM, hits give low values
[6] = inhibitors of the yeast RAM network, pilot screen, dse1pr::URA3 reporter, 5-FOA selection (AID 869;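 active means inhibition over a set limit, the all-compound mean plus 3 SD, in both replicate runs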;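 further: 0% = DMSO wells with no growth and 100% = 10 µM 1-NA-PP1 with full growth; RAM network block rescues cells from 5-FOA so hits raise OD615 growth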); conditions: S. cerevisiae dse1pr::URA3 5-FOA growth, OD615, 2 d; at 10 µM; hits give high values; strain carries analog-sensitive mutant Cbk1 kinase
[7] = RAM signaling pathway blockade in yeast – S. cerevisiae, Pdr1DBD-CYC8 efflux-inhibited sensitized strain, primary screen (AID 1298;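 active means RAM network inhibition above 8.4% in each of two replicates, 3 SD over the compound average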;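 further: 0% = DMSO untreated cells without growth and 100% = 10 µM 1-NA-PP1 full growth; higher means more yeast growth rescued from 5-FOA killing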); conditions: S. cerevisiae cbk1-as DSE1-URA3 strain, 5-FOA growth OD615, 2 d; at 50 µM; hits give high values

N#CCC(=O)Nc1ccccc1C(=O)O
inactive: growth inhibition [1] -4.9% | growth inhibition [2] 0.025% | viability increase [3] -2.8% | viability [4] 94.8% | viability [5] 97% | inhibition [6] 0.695% | RAM network inhibition [7] -0.92%

CCN1CCN(c2cc(=O)n(C3CCCCC3)c(=O)[nH]2)CC1
inactive: growth inhibition [1] -13.3% | growth inhibition [2] -10.1% | viability increase [3] 0.11% | viability [4] 104% | viability [5] 102% | inhibition [6] 1.2% | RAM network inhibition [7] 2.53%

CC(C)n1c(SCc2ccccc2F)nc2c1c(=O)n(C)c(=O)n2C
inactive: growth inhibition [1] -11.3% | growth inhibition [2] -1.82% | viability increase [3] -1.77% | viability [4] 82.7% | viability [5] 76.5% | inhibition [6] 1.15% | RAM network inhibition [7] 5.87%

Cc1c(NC(=O)c2ccc3c(c2)OCO3)cccc1-c1nc2ncccc2o1
inactive: growth inhibition [1] -9.32% | growth inhibition [2] -13.2% | viability increase [3] -1.14% | viability [4] 102% | viability [5] 95.3% | inhibition [6] 2.48% | RAM network inhibition [7] 3.92%

Cc1ccnc(NC2c3ccccc3C(=O)N2Cc2ccccc2Cl)c1 (stereo not given)
inactive: growth inhibition [1] 4.26% | growth inhibition [2] 2.1% | viability increase [3] -3.54% | viability [4] 73% | viability [5] 86.8% | inhibition [6] 2.44% | RAM network inhibition [7] 3.54%

O=C(Nc1nc(-c2ccco2)c(-c2ccco2)s1)C1CC(=O)N(c2ccc3c(c2)OCCO3)C1 (stereo not given)
inactive: growth inhibition [1] -14.8% | growth inhibition [2] -20.3% | viability increase [3] -3.72% | viability [4] 76.5% | viability [5] 78.8% | inhibition [6] 2.66% | RAM network inhibition [7] 4.02%

CCN1CCN(C(=O)C2CCN(Cc3nc(-c4ccc(Cl)cc4)oc3C)CC2)CC1
inactive: growth inhibition [1] -10.7% | growth inhibition [2] -25% | viability increase [3] -2.66% | viability [4] 85.8% | viability [5] 79.7% | inhibition [6] 2.88% | RAM network inhibition [7] 2.86%

Cc1ccnc(SCCn2c(N3CCC(C)CC3)nc3c2c(=O)[nH]c(=O)n3C)n1
inactive: growth inhibition [1] -10.1% | growth inhibition [2] -6.83% | viability increase [3] -2.18% | viability [4] 106% | viability [5] 100% | inhibition [6] 0.24% | RAM network inhibition [7] -1.36%

O=P(c1ccccc1)(c1ccccc1)C1CCCO1 (stereo not given)
inactive: growth inhibition [1] -10.8% | growth inhibition [2] 8.75% | viability increase [3] 1.36% | viability [4] 97.7% | viability [5] 91.7% | inhibition [6] 2.44% | RAM network inhibition [7] 0.92%

CCOC(=O)N1CCN(CC(O)c2ccc3cc[nH]c3c2)CC1 (stereo not given)
inactive: growth inhibition [1] -10.8% | growth inhibition [2] -0.09% | viability increase [3] -3.2% | viability [4] 88.8% | viability [5] 88.4% | inhibition [6] 1.44% | RAM network inhibition [7] 1.94%

CCC(C)NC(=O)CS(=O)Cc1nc(-c2cccc(C)c2)oc1C (stereo not given)
inactive: growth inhibition [1] -12.9% | growth inhibition [2] -5.66% | viability increase [3] -1.72% | viability [4] 99.4% | viability [5] 88.2% | inhibition [6] 1.52% | RAM network inhibition [7] 4.65%

N#CCc1nc2n(n1)Cc1ccccc1-2
inactive: growth inhibition [1] -6.24% | growth inhibition [2] -25.7% | viability increase [3] 0.02% | viability [4] 105% | viability [5] 96.8% | inhibition [6] 3.54% | RAM network inhibition [7] 2.06%

COc1ccccc1OCc1nc(C#N)c(N2CC(C)CC(C)C2)o1 (stereo not given)
inactive: growth inhibition [1] -10.7% | growth inhibition [2] -24.8% | viability increase [3] -2.5% | viability [4] 71.7% | viability [5] 72.9% | inhibition [6] 1.48% | RAM network inhibition [7] 9.85%

CC(Sc1nnc(Cn2c(=O)sc3ccccc32)n1C)c1ccccc1 (stereo not given)
inactive: growth inhibition [1] -3.63% | growth inhibition [2] 15.1% | viability increase [3] 0.33% | viability [4] 92.8% | viability [5] 96.3% | inhibition [6] 1.69% | RAM network inhibition [7] 11.7%

COC(=O)c1ccc(/C=N/n2cnnc2)cc1
inactive: growth inhibition [1] -10.3% | growth inhibition [2] -20% | viability increase [3] -1.44% | viability [4] 101% | viability [5] 89.3% | inhibition [6] 0.79% | RAM network inhibition [7] 4.48%
